Data as given in ChEMBL document CHEMBL1121893, “N-Aralkyl substitution of 2-amino-5,6- and -6,7-dihydroxy-1,2,3,4-tetrahydronaphthalenes. 1. Cardiac and pressor/depressor activities” (J Med Chem, 1981).
The source made the active and inactive calls. The calls are words filed in the database; no cut-off is given here.

Tests used:
Canis familiaris [1] = organism: Canis familiaris; test: Cardioselectivity expressed as change in blood pressure for 100% increase in right ventricular contractile force in dogs; assay type: functional, Canis lupus familiaris
In short: (§1)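 Mongrel dogs of either sex, anesthetized with pentobarbital sodium (30 mg/kg iv) and ventilated. Femoral-artery blood pressure, heart rate and right ventricular contractile force were recorded, the force by strain gauge with the muscle stretched to 140% of in situ length. After 30 min equilibration, iv bolus doses in saline with 0.5 mg/mL bisulfite were doubled until contractile force rose 100%. Peak responses were taken.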

Canis familiaris [2] = organism: Canis familiaris; test: Cardioselectivity expressed as change in blood pressure for 50% increase in right ventricular contractile force in dogs; assay type: functional, Canis lupus familiaris
In short: (§2)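 Mongrel dogs of either sex, pentobarbital sodium anaesthesia (30 mg/kg iv, supplemented as needed), ventilated. Femoral arterial BP recorded, drugs given into a forelimb vein as iv boluses in saline with 0.5 mg/mL sodium bisulfite. Right ventricular CF measured by Walton-Brodie strain gauge. Peak response taken per dose, doses raised in 2-fold steps until CF rose 100%. HR and BP changes read at 50% and 100% CF increase. Means ± SEM.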

Canis familiaris [3] = organism: Canis familiaris; test: Ionotropic selectivity expressed as change in heart rate for 50 percent increase in right ventricular contractile force in dogs; assay type: functional, Canis lupus familiaris; in short: as §2
Canis familiaris [4] = organism: Canis familiaris; test: Inotropic potency expressed as 100 percent increase in right ventricular contractile force in dogs; assay type: functional, Canis lupus familiaris, Heart right ventricle; in short: as §1
Canis familiaris [5] = organism: Canis familiaris; test: Inotropic potency expressed as 50 percent increase in right ventricular contractile force in dogs; assay type: functional, Canis lupus familiaris, Heart right ventricle; in short: as §2
Cavia porcellus [6] = organism: Cavia porcellus; test: (§3) Effective concentration for increasing potency force in guinea pig isolated left atria; assay type: functional
In short: (§4)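 Isolated guinea pig left and right atria, field stimulated with 5 ms pulses and allowed to stabilise 60 min with periodic washing. An isoproterenol cumulative concentration-response curve was run first, tissues washed, then a cumulative curve with the test compound. Force was read in both atria and rate in right atria. Intrinsic activity = maximal response ÷ isoproterenol maximum. EC20 was given where EC50 was not reached. Means ± SE.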

Cavia porcellus [7] = organism: Cavia porcellus; test: (§5) Effective concentration for increasing potency rate in guinea pig isolated right atria; assay type: functional; in short: as §4
Cavia porcellus [8] = organism: Cavia porcellus; test: Compound was tested for or relative intrinsic activity in guinea pig isolated atrium left atria; assay type: functional, Cardiac atrium; in short: as §4
Cavia porcellus [9] = organism: Cavia porcellus; test: Compound was tested for relative intrinsic activity in guinea pig isolated atrium right atria; assay type: functional, Cardiac atrium; in short: as §4
Canis familiaris [10] = organism: Canis familiaris; test: Ionotropic selectivity expressed as change in heart rate for 100 percent increase in right ventricular contractile force in dogs; assay type: functional, Canis lupus familiaris; in short: as §1
Cavia porcellus [11] = organism: Cavia porcellus; test: Effective concentration for increasing potency in guinea pig isolated right atria; assay type: functional; in short: as §4
Cavia porcellus [12] = organism: Cavia porcellus; test: as §3; assay type: functional; remark: listed apart in the source
Cavia porcellus [13] = organism: Cavia porcellus; test: as §5; assay type: functional; remark: listed apart in the source
In short: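 Isolated atria were stabilized 60 min with periodic washing. A cumulative isoproterenol concentration-response curve was run, then washed out. A cumulative curve with the test compound followed. The EC50 was derived, or EC20 where 50% was not reached. Intrinsic activity is the maximal response relative to isoproterenol maximum.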

Canis familiaris [14] = organism: Canis familiaris; test: Cardioselectivity expressed as change in blood pressure for 100% increase in right ventricular contractile force in dogs; CF(100) levels not obtained; assay type: functional, organism-based; conditions: Canis lupus familiaris; in short: as §2
Canis familiaris [15] = organism: Canis familiaris; test: Ionotropic selectivity expressed as change in heart rate for 100 percent increase in right ventricular contractile force in dogs; CF(100) levels not obtained; assay type: functional, organism-based; conditions: Canis lupus familiaris; in short: as §2
Canis familiaris [16] = organism: Canis familiaris; test: Inotropic potency expressed as 100 percent increase in right ventricular contractile force in dogs; CF(100) levels not obtained; CF(100) levels not obtained; assay type: functional, organism-based; conditions: Canis lupus familiaris; Heart right ventricle; in short: as §2
[17] = Percentage increase in contractile force was determined by the effect of DMI (desmethylimipramine, 1 mg/kg, iv) at 50 ug/kg
Canis familiaris [18] = organism: Canis familiaris; test: Inotropic potency expressed as 100 percent increase in right ventricular contractile force in dogs; CF(100) levels not obtained; assay type: functional, organism-based; conditions: Canis lupus familiaris; Heart right ventricle; in short: as §2
Canis familiaris [19] = organism: Canis familiaris; test: Cardioselectivity expressed as change in blood pressure for 100% increase in right ventricular contractile force in dogs; CF(100) level not obtained; assay type: functional, organism-based; conditions: Canis lupus familiaris; in short: as §2
Canis familiaris [20] = organism: Canis familiaris; test: Ionotropic selectivity expressed as change in heart rate for 100 percent increase in right ventricular contractile force in dogs; CF(100) level not obtained; assay type: functional, organism-based; conditions: Canis lupus familiaris; in short: as §2
Canis familiaris [21] = organism: Canis familiaris; test: Inotropic potency expressed as 100 percent increase in right ventricular contractile force in dogs; CF(100) level not obtained; assay type: functional, organism-based; conditions: Canis lupus familiaris; Heart right ventricle; in short: as §2

| Structure (SMILES) | BP (Canis familiaris [1]) | BP (Canis familiaris [2]) | HR (Canis familiaris [3]) | Potency (Canis familiaris [4]) | Potency (Canis familiaris [5]) | EC50 (Cavia porcellus [6]) | EC50 (Cavia porcellus [7]) | RIA (Cavia porcellus [8]) | RIA (Cavia porcellus [9]) | HR (Canis familiaris [10]) | further results |
| --- | --- | --- | --- | --- | --- | --- | --- | --- | --- | --- | --- |
| CC(C)NCC(O)c1ccc(O)c(O)c1 (centres undefined) [ISOPROTERENOL] | -27 mmHg | -17 mmHg | 13 beats min-1 | 0.35 nM/kg | 0.11 nM/kg | 3.2 nM | 6.2 nM | 1 | 1 | 35 beats min-1 |  |
| CC(Cc1ccc(O)c(O)c1)NC1CCc2cc(O)c(O)cc2C1 (centres undefined) |  | -39 mmHg | -5 beats min-1 | 27 nM/kg | 11.4 nM/kg | 280 nM |  | 0.95 | 0.69 | 4 beats min-1 | EC50 (Cavia porcellus [11]): 2200 nM |
| CC(Cc1ccc(O)c(O)c1)NC1CCc2c(ccc(O)c2O)C1 (centres undefined) | -54 mmHg | -42 mmHg | 26 beats min-1 | 20.1 nM/kg | 7.2 nM/kg | 250 nM | 160 nM | 1.02 | 0.87 | 40 beats min-1 |  |
| Oc1cc2c(cc1O)CC(NC1CCc3cc(O)c(O)cc3C1)CC2 (centres undefined) | 84 mmHg | 78 mmHg | 31 beats min-1 | 2650 nM/kg | 961 nM/kg |  |  | 0.38 | 0.08 | 62 beats min-1 | EC20 (Cavia porcellus [12]): 2400 nM; EC20 (Cavia porcellus [13]): > 110000 nM |
| Oc1ccc(CCNC2CCc3cc(O)c(O)cc3C2)cc1O (centres undefined) | 72 mmHg | 50 mmHg | 11 beats min-1 | 189 nM/kg | 85 nM/kg | 1500 nM |  | 0.84 | 0.67 | 30 beats min-1 | EC50 (Cavia porcellus [11]): 16000 nM |
| NC1CCc2c(ccc(O)c2O)C1 (centres undefined) |  | 41 mmHg | 11 beats min-1 |  | 410 nM/kg | 4400 nM | 38000 nM | 1.05 | 0.69 |  | BP (Canis familiaris [14]): inactive; HR (Canis familiaris [15]): inactive; Potency (Canis familiaris [16]): inactive; Increase [17]: 18% |
| CC(CCc1ccc(O)cc1)NCCc1ccc(O)c(O)c1 (centres undefined) [DOBUTAMINE] | 4 mmHg | 3 mmHg | 3 beats min-1 | 13.2 nM/kg | 4.1 nM/kg | 150 nM | 470 nM | 1.12 | 0.9 | 17 beats min-1 |  |
| CC(CCc1ccc(O)cc1)NC1CCc2cc(O)c(O)cc2C1 (centres undefined) | 60 mmHg | 13 mmHg | -3 beats min-1 | 410 nM/kg | 140 nM/kg |  |  | 0.38 | 0.15 | 19 beats min-1 | EC20 (Cavia porcellus [12]): 2700 nM; EC20 (Cavia porcellus [11]): > 110000 nM |
| CC(CCc1ccc(O)cc1)NC1CCc2c(ccc(O)c2O)C1 (centres undefined) | -61 mmHg | -51 mmHg | 20 beats min-1 | 196 nM/kg | 27.7 nM/kg | 730 nM | 1800 nM | 1.11 | 0.78 | 41 beats min-1 |  |
| CC(C)NC1CCc2c(ccc(O)c2O)C1 (centres undefined) |  | -66 mmHg | 20 beats min-1 |  | 110 nM/kg | 21000 nM | 1700 nM | 1.16 | 0.55 |  | BP (Canis familiaris [14]): CF(100) levels not obtained; HR (Canis familiaris [15]): CF(100) levels not obtained; Potency (Canis familiaris [18]): CF(100) levels not obtained |
| NCCc1ccc(O)c(O)c1 [DOPAMINE] | -5 mmHg | -15 mmHg | 5 beats min-1 | 125 nM/kg | 58.1 nM/kg | 1700 nM | 1500 nM | 1.15 | 1 | 12 beats min-1 |  |
| CC(CCc1ccc(O)c(O)c1)NC1CCc2cc(O)c(O)cc2C1 (centres undefined) | -11 mmHg | -36 mmHg | 20 beats min-1 | 109 nM/kg | 24.6 nM/kg |  | 1200 nM |  | 0.35 | 45 beats min-1 |  |
| CC(C)NC1CCc2cc(O)c(O)cc2C1 (centres undefined) |  | 46 mmHg | 9 beats min-1 |  | 1560 nM/kg | 49000 nM |  | 0.78 | 0.24 |  | BP (Canis familiaris [19]): CF(100) level not obtained; HR (Canis familiaris [20]): CF(100) level not obtained; Potency (Canis familiaris [21]): CF(100) level not obtained; EC20 (Cavia porcellus [11]): 200000 nM |
| NC1CCc2cc(O)c(O)cc2C1 (centres undefined) | 61 mmHg | 29 mmHg | -12 beats min-1 | 457 nM/kg | 173 nM/kg | 2500 nM | 33000 nM | 1.06 | 0.61 | 21 beats min-1 | Increase [17]: 5% |
